Source: PubChem BioAssay
MrgX1 ag: activates human MrgX1 receptor signaling; Q96LB2; actives 0.44% (n = 310,000); MrgX1-HEK293 cells, Fluo-4 calcium fluorescence, agonist mode; stronger effect = higher value; B-score at 10 µM;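 active means calcium response B-score plate-corrected fluorescence ratio at least 3 library SD, with starting fluorescence B-score inside 5 SD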
Target sequence (Q96LB2 whole entry, looked up): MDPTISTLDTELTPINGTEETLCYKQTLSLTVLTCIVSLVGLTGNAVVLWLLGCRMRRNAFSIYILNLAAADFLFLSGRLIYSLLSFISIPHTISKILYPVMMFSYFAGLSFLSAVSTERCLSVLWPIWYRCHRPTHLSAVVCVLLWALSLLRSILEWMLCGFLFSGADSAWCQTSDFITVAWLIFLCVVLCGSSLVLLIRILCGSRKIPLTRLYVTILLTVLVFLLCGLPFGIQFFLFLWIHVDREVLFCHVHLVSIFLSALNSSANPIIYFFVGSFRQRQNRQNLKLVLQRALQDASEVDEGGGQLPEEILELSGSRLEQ
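System: HEK293 cells stably expressing human MrgX1 receptor; Dosing: test compound in the initial addition of three; Schedule: overnight plating, then 30 min 37 °C plus 30 min room-temperature dye loading; Detection: kinetic calcium dye fluorescence, Fluo-4 NW; Controls: per-plate positive and negative controls for Z′ factor.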
RGS4 act: potentiators or activators of RGS4; HEK293 M3R/inducible RGS4, carbachol calcium flux Fluo4; stronger effect = lower value; B-score at 10 µM; actives 0.92% (n = 310,000); AID 463111;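 active means B-score of the integrated calcium signal more than 4 SD below the library mean, with starting fluorescence not abnormally high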;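 further: negative B-score means reduced calcium response which marks RGS4 activation or potentiation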
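Assay system: HEK293 FlpIn-TREx cells, stable M3R, doxycycline-inducible RGS4 / Probe or stimulus: carbachol, ECmax concentration / Times: overnight RGS4 induction, 30 min dye load 37 °C, 20 min compound RT / Signal: kinetic calcium fluorescence imaging with Fluo4-AM dye, 2 µM / Measure: Agonist-evoked peak-minus-minimum fluorescence over baseline, integrated ratio, B score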
MrgX1 antag: blocks BAM8-22 activation of human MrgX1 receptor; B-score at 10 µM; actives 1.3% (n = 310,000); MRGX1-HEK293 calcium flux, Fluo-4, BAM8-22 antagonism; stronger effect = lower value; Q96LB2;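 active means calcium-response B-score plate-corrected more than 3 library SD below zero, starting fluorescence within 5 deviations, no agonist response on first addition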;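 further: peak minus trough fluorescence over baseline after final BAM8-22 challenge near maximal dose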
RGS4 inh: human RGS4 inhibition. actives 0.45% (n = 310,000). AID 463165. B-score at 10 µM. P49798. HEK293 M3R/RGS4 inducible, Fluo-4 calcium flux; stronger effect = higher value; triggered by carbachol at its EC20;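 active means B-score, a plate-corrected calcium signal, over three deviations above library mean, with baseline fluorescence within five deviations of library mean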;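 further: RGS4 expression induced by doxycycline in cells with stable M3 receptor; B-score is computed from the integrated fluorescence ratio over baseline after carbachol; higher B-score means a larger calcium signal and so more RGS4 inhibition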
Target sequence (P49798 whole entry, looked up): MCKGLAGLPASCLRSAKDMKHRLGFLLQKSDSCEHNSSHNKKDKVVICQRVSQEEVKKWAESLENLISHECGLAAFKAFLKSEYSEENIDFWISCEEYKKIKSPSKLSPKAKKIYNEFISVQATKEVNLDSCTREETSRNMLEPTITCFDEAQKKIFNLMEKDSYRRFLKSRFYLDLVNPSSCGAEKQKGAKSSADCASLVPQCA
MrgX1 PAM: allosterically activates human MrgX1 receptor signaling. Q96LB2. MrgX1-HEK293, Fluo-4 calcium flux, FDSS; stronger effect = higher value. B-score at 10 µM. actives 0.63% (n = 310,000). AID 588675;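 active means plate-corrected calcium response at least 3 library SD above typical, normal starting fluorescence, not activating the receptor alone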;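 further: compound read alongside a low EC10 to EC30 dose of BAM8-22 agonist; peak minus trough fluorescence over baseline measured at the second addition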
The depositor's hits bear a star; i = inactive; . = no result given; ! = not confirmed by another sample. Hits are enriched below; roughly 3.5% of the tested compounds scored in any of these assays.

SMILES	MrgX1 ag	RGS4 act	MrgX1 antag	RGS4 inh	MrgX1 PAM
COc1ccc(CC(=O)NNS(=O)(=O)c2ccc([N+](=O)[O-])cc2)cc1OC	i	i	i	i	i
O=C(NCCc1ccccn1)c1cc(-c2ccccc2Cl)nc2ccccc12	i	i	i	i	i
Cc1nc(N2CCOCC2)nc(OCCN2CCOCC2)c1[N+](=O)[O-]	i	i	-5.2*	i	i
C[C@H](NC(=O)c1nc[nH]c1C(=O)NCCCCCNC(=O)OC(C)(C)C)C(=O)OCc1ccccc1	i	-7.8*	i	i	7.8*
Cc1c(Cc2ccccc2)sc(/N=C/c2c(O)ccc3ccccc23)c1C(N)=O	i	i	-7.6*	i	i
CCCCC(CC)C(=O)Nc1ncc([N+](=O)[O-])s1 (stereo not drawn)	i	i	i	i	7.4*
COCCCNC(=O)C(=O)C1C(=O)Nc2ccccc21 (stereo not drawn)	i	i	i	i	i
CC1(c2ccccc2)CC(C)(C)n2c(O)c(C3=NC(=S)NC3=O)c3cccc1c32 (stereo not drawn)	i	i	i	i	i
CC1=NN(c2ccccc2)C(=O)C1N=Nc1cccc(O)c1 (stereo not drawn)	i	i	i	i	i
CCN(CC)CCCN1C=C2C(=O)C(C)(OC(=O)CCC(=O)OC)C(=O)C=C2C=C1C1CC1 (stereo not drawn)	i	i	-5.5*	i	i
C=CCSc1nnc(C)c(/C=C/Nc2ccc(Cl)cc2)n1	i	-7.5*	i	i	i
CCCCNC(=O)c1sc(=S)n2c1[nH]c(=O)c1ccccc12	63*	i	i	i	i
Cc1ccc2ccccc2[n+]1CCCS(=O)(=O)[O-]	i	i	i	i	i
OC(c1ccccn1)C1CCN(Cc2nc(C(c3ccccc3)c3ccccc3)no2)CC1 (stereo not drawn)	i	i	i	i	i
CC(=O)CSc1ncnc2sc3c(c12)CCC3	i	i	i	i	i
NS(=O)(=O)c1ccc(CCNCc2cc(Cl)ccc2OCc2ccccc2)cc1	i	i	-7.2*	i	i
Fc1ccc2[nH]c3c(N4CCN(C5CCCCC5)CC4)ncnc3c2c1	i	-7.6*	i	i	i
COc1cc(/C=C2\SC(=S)NC2=O)ccc1OS(=O)(=O)c1ccccc1	i	i	-6.1*	i	i
Cc1ccc(/C=C2/Sc3ccccc3N(CC(=O)NCC3CCCO3)C2=O)cc1 (stereo not drawn)	i	-7.4*	i	i	i
CC1=NN(c2ccccc2)C(=O)C1C(=O)c1ccc(Cl)cc1 (stereo not drawn)	32*	i	i	i	i
O=[N+]([O-])c1cc(Br)c2nsnc2c1N1CCOCC1	59*	i	i	i	i
Cc1ccc(N2CCC(N3CCN(C4CCCCC4)C(CCO)C3)CC2)cc1 (stereo not drawn)	i	i	i	i	i
O=C(NC1=NCCS1)c1cc(-c2ccc(F)cc2)nc2ccccc12	i	i	i	i	i
Cc1cc(C(=O)CSc2nnc(-c3ccccc3F)o2)c(C)n1Cc1cccs1	i	i	-6*	i	i
O=C1N/C(=C\c2ccc(O)cc2)C(=O)c2ccccc21	40*	i	i	i	i
SMILES	MrgX1 ag	RGS4 act	MrgX1 antag	RGS4 inh	MrgX1 PAM
O=C(c1ccncc1)N1CCN(S(=O)(=O)c2ccc(F)cc2)CC1	i	i	i	i	i
N#CCN(CC#N)C(=O)C1c2ccccc2Oc2ccccc21	i	i	i	i	i
CCCCOC(=O)c1ccc(NC(=O)Nc2ccc(OC)c(OC)c2)cc1	i	-7*	i	i	i
CCCCNC(=S)Nc1ccc([N+](=O)[O-])cc1	i	i	-5.6*	i	i
O=C(Nc1cccc(S(=O)(=O)NC2=NCCC2)c1)c1cc(-c2ccco2)nc2ccccc12	i	i	i	i	i
CCCn1c(=O)c(C(=O)NCCc2ccccc2)c(O)c2ccccc21	i	i	i	i	i
CCc1ccc(C(=O)CSc2nc(C)cc(=O)[nH]2)cc1	i	i	i	i	i
CC(C)(C)c1ccc(/C=C/C(=O)N2CCN(c3ncccn3)CC2)cc1	i	i	-6.3*	i	i
O=C(c1ccccc1)c1c2c(cc3sc4ccccc4[n+]13)-c1cccc3cccc-2c13	i	.	-8.8*	.	i
Oc1cccc2ccc(Nc3ccccn3)nc12	i	i	-7.4*	i	i
C/C=C/C(O)c1ccc2ccccc2c1 (stereo not drawn)	i	i	i	i	i
CCn1c2ccccc2c2cc(NC(=O)c3ccc(Br)o3)ccc21	i	i	-7.5*	i	i
Cc1ccccc1C(=O)N1CCC(C(=O)Nc2ccccn2)CC1	i	i	i	i	i
CN1C2CC(OC(=O)C(CO)c3ccccc3)CC1C1OC12 (stereo not drawn)	i	-7.9*!	i	i	i
CC(=O)O[C@@H]1C[C@H]2C(C)(C)C(=O)C=C[C@]2(C)[C@H]2CC[C@@]3(C)[C@H](c4ccoc4)OC(=O)[C@H]4O[C@]43[C@@]21C	i	i	i	i	9.8*
COc1ccc(NC(=O)CN(C)C(=O)CCCSc2nc3ccccc3[nH]2)cc1	i	i	i	i	i
N#C/C(=C\c1ccc2c(c1)OCCO2)C(=O)Nc1nccs1	52*	i	i	i	i
O=C1NC(=O)/C(=C/c2ccc(-c3cccc([N+](=O)[O-])c3)o2)S1	i	i	i	i	i
COc1c(-c2ccc(O)cc2)oc2cc(O)cc(O)c2c1=O	i	.	i	.	i
CCN(CC(=O)Nc1c(F)cccc1F)C(=O)CCCNC(=O)c1ccc(Cl)cc1	i	i	i	i	i
Cc1sc2ncnc(N3CCC(C(=O)NNC(=O)COc4ccccc4Cl)CC3)c2c1C	i	-8*	-7*	i	i
COc1ccc(CNC(=O)CC2Sc3ccccc3NC2=O)cc1 (stereo not drawn)	i	i	i	i	i
N#CC1=C(N)OC2=C(CC/C2=C\c2ccccc2Cl)C1c1ccccc1Cl (stereo not drawn)	i	i	-12*	i	i
C/C=C/c1ccc(OCC(=O)Nc2cc(S(=O)(=O)N3CCOCC3)ccc2N2CCCC2)c(OC)c1	i	i	i	i	i
